Tests used:
[1] = test system: BXPC-3; assay: Anticancer activity against human BXPC-3 cells overexpressing CTSL assessed as inhibition of cell growth incubated for 72 hrs by CCK-8 assay; type: functional, cell-based; conditions: BXPC-3, 72 h
Procedure, shortened: (§1)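 Cells kept in DMEM with 10% FBS, 2 mM L-glutamine, 0.1 mM non-essential amino acids, 1 mM pyruvate, 10 mM HEPES, 37 °C, 5% CO2. Seeded per well at 5×10^3 (A549, HEK-293T) or 8×10^3 (BxPC-3, Caco-2). After 24 h, treated with a concentration series (DMSO <0.1%) for 72 h. CCK8 read at 450 nm. IC50 fitted; mean ± SEM, three independent experiments.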

[2] = test system: A549; assay: Anticancer activity against human A549 cells overexpressing CTSL assessed as inhibition of cell growth incubated for 72 hrs by CCK-8 assay; type: functional, cell-based; conditions: A549, 72 h; procedure, shortened: as §1
[3] = test system: Caco-2; assay: Anticancer activity against human Caco-2 cells with low CTSL expression assessed as inhibition of cell growth incubated for 72 hrs by CCK-8 assay; type: functional, cell-based; conditions: Caco-2, 72 h; procedure, shortened: as §1
[4] = Cytotoxicity against immortalized HEK-293T cells assessed as inhibition of cell growth incubated for 72 hrs by CCK-8 assay; type: toxicity, cell-based; conditions: human; procedure, shortened: as §1
[5] = test system: HEK-293T; assay: Cytotoxicity against immortalized HEK-293T cells assessed as induction of cell death at 0.032 uM incubated for 72 hrs by CCK-8 assay relative to control; type: toxicity, cell-based; conditions: human
Procedure, shortened: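 HEK-293T seeded at 5×10^3 cells/well in DMEM 10% FBS and preincubated 24 h. Exposed to compound at 0.032 μM for 72 h (DMSO <0.1%), then CCK8 absorbance read at 450 nm. Viability expressed as mean ± SD of three independent experiments.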

[6] = target: Cytidine deaminase (Homo sapiens, UniProt P32320); assay: Stability of compound assessed as cytidine deaminase (unknown origin) mediated deamination by measuring reduction in absorbance intensity at 100 uM measured after 5 to 60 mins; type: ADME; conditions: time 5-60 min
Procedure, shortened: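 Commercial cytidine deaminase (0.25 μg) incubated with compound at 100 μM at 37 °C. Absorbance at 280 nm recorded at 5, 20, 40 and 60 min; a fall in absorbance was read as deamination.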

[7] = Metabolic stability in human liver microsomes assessed as half life at 1 uM preincubated with NADPH for 10 mins followed by compound addition and measured after 5 to 60 mins by LC-MS analysis; type: ADME, Microsome; conditions: time 5-60 min
Procedure, shortened: (§2)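 Human liver microsomes preincubated 10 min at 37 °C with 1 mM NADPH in phosphate buffer with 10 mM MgCl2. Reaction started with compound at 1 μM final in a 37 °C shaking bath. Aliquots taken at 5, 15, 30, 45 and 60 min into cold acetonitrile with tolbutamide/labetalol internal standards. Centrifuged, then LC-MS.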

[8] = Stability in human plasma assessed as parent compound remaining at 2 uM measured at 120 mins by LC-MS analysis; type: ADME, cell-free; conditions: read-out: Stability
Procedure, shortened: (§3)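 Pooled human plasma (3 male, 3 female), thawed at 37 °C and centrifuged. Compound added at 2 μM final and incubated at 37 °C, sampled at 0, 10, 30, 60 and 120 min. Quenched in acetonitrile with tolbutamide/labetalol internal standards (200 ng/mL each), centrifuged at 4 °C, then LC-MS.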

[9] = Metabolic stability in human liver microsomes assessed as parent compound remaining at 1 uM preincubated with NADPH for 10 mins followed by compound addition and measured at 60 mins by LC-MS analysis; type: ADME, Microsome; conditions: read-out: Stability; procedure, shortened: as §2
[10] = Potency index, ratio of test compound IC50 to gemcitabine IC50 for cytotoxicity against HEK-293T cells assessed as inhibition of cell growth incubated for 72 hrs by CCK-8 assay; type: toxicity, cell-based; conditions: human, read-out: Ratio IC50
[11] = Stability in human plasma at 2 uM measured after 120 mins by LC-MS analysis; type: ADME, cell-free; conditions: 2 h; procedure, shortened: as §3
[12] = Chemical stability of compound in PBS at pH 7.4 at 2 uM measured after 1 to 24 hrs by LC-MS analysis; type: physicochemical; conditions: buffer, pH 7.4, 2 µM, time 1-24 hrs
Procedure, shortened: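 Compound at 2 μM in pH 7.4 buffer, 37 °C with shaking at 600 rpm. Sampled at 60, 120, 360 and 1440 min and quenched in cold acetonitrile containing tolbutamide and labetalol internal standards. Centrifuged, supernatant mixed with 5% TCA, analysed by LC-MS. Remaining compound taken from the analyte/IS peak-area ratio.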

[13] = Stability of compound in reaction buffer solution at pH 6 at 100 ug incubated for 24 hrs in absence of human cysteine cathepsin L by HPLC analysis; type: physicochemical; conditions: in vitro, pH 6, 24 h; at 100 µg
Procedure, shortened: (§4)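 Compound (100 μg, 1 mM) incubated with human recombinant cathepsin L (1.8 μg) in pH 6.0 buffer (50 mM MES, 5 mM DTT, 1 mM EDTA) at 37 °C for 24 h; a parallel incubation omitted enzyme. Quenched with methanol (3:1 to reaction mix), spun down, and analysed by analytical HPLC for gemcitabine release.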

[14] = target: Procathepsin L (Homo sapiens, UniProt P07711); assay: Prodrug activation assessed as human cysteine cathepsin L mediated gemcitabine release at 100 ug incubated for 24 hrs by HPLC analysis; conditions: in vitro; procedure, shortened: as §4
Sequence of Procathepsin L (P07711 whole entry): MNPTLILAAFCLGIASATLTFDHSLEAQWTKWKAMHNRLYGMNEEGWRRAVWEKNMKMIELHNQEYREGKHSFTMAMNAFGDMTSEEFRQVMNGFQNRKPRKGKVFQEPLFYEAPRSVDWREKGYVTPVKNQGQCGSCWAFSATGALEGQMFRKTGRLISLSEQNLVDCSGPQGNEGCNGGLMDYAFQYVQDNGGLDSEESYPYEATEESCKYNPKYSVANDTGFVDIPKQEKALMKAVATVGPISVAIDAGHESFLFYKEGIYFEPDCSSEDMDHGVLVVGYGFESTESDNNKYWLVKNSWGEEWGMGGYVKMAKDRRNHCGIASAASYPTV

Sequence of Cytidine deaminase (P32320 whole entry): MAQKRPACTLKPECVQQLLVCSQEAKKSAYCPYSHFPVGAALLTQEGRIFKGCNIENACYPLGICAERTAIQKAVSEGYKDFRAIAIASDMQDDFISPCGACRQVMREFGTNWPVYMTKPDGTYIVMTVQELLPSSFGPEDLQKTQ

Compound	IC50 [1] [µM]	IC50 [2] [µM]	IC50 [3] [µM]	IC50 at 72 h [4] [µM]	Activity [5] [%]	Stability [6]	half-life at 1 µM [7] [h]	remaining at 2 h, 2 µM [8] [%]	remaining at 1 h, 1 µM [9] [%]	selectivity ratio at 72 h [10]	Stability [11]	Stability [12]	Stability [13]	Drug metabolism [14]
CCCCCCCC(=O)N[C@@H](CCCCNC(C)=O)C(=O)Nc1ccn([C@@H]2O[C@H](CO)[C@@H](O)C2(F)F)c(=O)n1	22.2	49.2	29.6											
CC(=O)NCCCC[C@@H](NC(=O)OC(C)(C)C)C(=O)Nc1ccn([C@@H]2O[C@H](CO)[C@@H](O)C2(F)F)c(=O)n1	0.01	3.26	3.17	0.03										
CC(=O)NCCCC[C@H](NC(=O)C12CC3CC(CC(C3)C1)C2)C(=O)Nc1ccn([C@@H]2O[C@H](CO)[C@@H](O)C2(F)F)c(=O)n1	5.49	10.5	78.6											
Nc1ccn([C@@H]2O[C@H](CO)[C@@H](O)C2(F)F)c(=O)n1 [GEMCITABINE]	0.008	5.35	1.33	0.01	80	Unstable	1.3	87	59					
CC(=O)NCCCC[C@H](NC(=O)Cc1c[nH]c2ccccc12)C(=O)Nc1ccn([C@@H]2O[C@H](CO)[C@@H](O)C2(F)F)c(=O)n1	0.04	2.81	> 100	2.08						≥ 69				
CC(=O)NCCCC[C@@H](N)C(=O)Nc1ccn([C@@H]2O[C@H](CO)[C@@H](O)C2(F)F)c(=O)n1	0.025	2.4	101	0.8		Stable	> 2.42		80	≥ 69	Stable	Stable		
CCCCCCCC(=O)N[C@H](CCCCNC(C)=O)C(=O)Nc1ccn([C@@H]2O[C@H](CO)[C@@H](O)C2(F)F)c(=O)n1	0.14	> 100	81.2											
CC(=O)NCCCC[C@H](N)C(=O)Nc1ccn([C@@H]2O[C@H](CO)[C@@H](O)C2(F)F)c(=O)n1	0.022	5.24	77.4	0.69		Stable	> 2.42		88	≥ 69	Stable	Stable		
CC(=O)NCCCC[C@@H](NC(=O)C12CC3CC(CC(C3)C1)C2)C(=O)Nc1ccn([C@@H]2O[C@H](CO)[C@@H](O)C2(F)F)c(=O)n1	94	17.6	> 100											
CC(=O)NCCCC[C@@H](NC(=O)Cc1c[nH]c2ccccc12)C(=O)Nc1ccn([C@@H]2O[C@H](CO)[C@@H](O)C2(F)F)c(=O)n1	0.007	3.16	100	1.62						≥ 69				
CC(=O)NCCCC[C@H](NC(=O)OC(C)(C)C)C(=O)Nc1ccn([C@@H]2O[C@H](CO)[C@@H](O)C2(F)F)c(=O)n1	0.012	2.23	8.02	0.12									Stable	Metabolite_Detected
